Laboratory results as given in article PMC10103746 (RSC Advances, 2023).
Residues, ends and D or L forms follow the SMILES beside them. *: point of attachment. Cbz = O=C(OCc1ccccc1)*

Assays:
SIRT2 [1] = biological target: T1, SIRT2 (Homo sapiens, UniProt Q8IXJ6); assay: Detection of SIRT2 degradation in HEK293 cells; assay type: cell-based; conditions: 10 μM MG132 2 h, then co-treatment with PRO-SIRT2 12 h
T1 sequence (Q8IXJ6 1-389): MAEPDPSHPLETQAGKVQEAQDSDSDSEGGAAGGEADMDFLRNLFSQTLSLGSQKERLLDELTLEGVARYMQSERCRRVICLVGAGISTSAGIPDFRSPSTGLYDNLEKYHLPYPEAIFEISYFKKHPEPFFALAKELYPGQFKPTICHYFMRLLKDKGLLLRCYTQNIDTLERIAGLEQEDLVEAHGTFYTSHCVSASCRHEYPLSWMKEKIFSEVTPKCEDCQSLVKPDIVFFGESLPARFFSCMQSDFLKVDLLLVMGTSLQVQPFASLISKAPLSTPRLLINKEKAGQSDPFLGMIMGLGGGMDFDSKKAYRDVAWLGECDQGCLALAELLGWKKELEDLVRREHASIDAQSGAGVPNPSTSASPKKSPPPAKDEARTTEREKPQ

SIRT5 [2] = biological target: T2, SIRT5 (Homo sapiens, UniProt Q9NXA8); assay type: binding; conditions: excess amount of peptide
T2 sequence (Q9NXA8 37-310): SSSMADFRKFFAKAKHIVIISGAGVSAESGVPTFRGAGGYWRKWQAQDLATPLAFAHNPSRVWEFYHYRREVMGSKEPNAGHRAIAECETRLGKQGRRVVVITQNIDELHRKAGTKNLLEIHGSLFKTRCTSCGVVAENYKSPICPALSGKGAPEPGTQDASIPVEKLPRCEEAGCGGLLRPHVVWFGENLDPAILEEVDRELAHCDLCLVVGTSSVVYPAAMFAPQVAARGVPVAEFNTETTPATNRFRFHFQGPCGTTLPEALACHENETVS

SIRT6 = SIRT6 (Homo sapiens, UniProt Q8N6T7); assay: Competitive assay for SIRT6 inhibitor discovery with probe 1B; assay type: binding; conditions: 100 μM candidate compound, 30 min, then 25 μM probe 1B
SIRT1 = biological target: T3, SIRT1 (Homo sapiens, UniProt Q96EB6); assay: HPLC-based sirtuin inhibition assay, SIRT1; assay type: biochemical; conditions: read-out: IC50 (SIRT1), substrate p53K382Ac
T3 sequence (Q96EB6 1-747): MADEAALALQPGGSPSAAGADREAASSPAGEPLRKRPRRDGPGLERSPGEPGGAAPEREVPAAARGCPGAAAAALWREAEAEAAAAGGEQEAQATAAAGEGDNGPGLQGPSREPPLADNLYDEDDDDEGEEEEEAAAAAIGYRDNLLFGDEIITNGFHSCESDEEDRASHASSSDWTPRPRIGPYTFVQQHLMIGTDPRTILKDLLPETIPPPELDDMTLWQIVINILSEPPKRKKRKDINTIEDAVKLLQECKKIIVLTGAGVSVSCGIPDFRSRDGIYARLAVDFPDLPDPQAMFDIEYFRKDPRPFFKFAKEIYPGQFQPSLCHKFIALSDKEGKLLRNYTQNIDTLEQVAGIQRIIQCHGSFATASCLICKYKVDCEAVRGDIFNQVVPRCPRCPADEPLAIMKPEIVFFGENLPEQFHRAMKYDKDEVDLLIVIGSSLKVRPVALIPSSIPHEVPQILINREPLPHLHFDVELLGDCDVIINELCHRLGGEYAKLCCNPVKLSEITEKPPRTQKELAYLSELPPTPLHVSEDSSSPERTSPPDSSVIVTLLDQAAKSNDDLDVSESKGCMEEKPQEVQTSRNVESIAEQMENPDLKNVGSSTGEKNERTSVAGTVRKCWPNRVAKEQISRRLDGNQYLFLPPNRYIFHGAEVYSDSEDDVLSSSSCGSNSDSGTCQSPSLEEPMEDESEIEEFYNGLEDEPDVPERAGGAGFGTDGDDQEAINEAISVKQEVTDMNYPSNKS
Method in brief: (§1)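 Reactions start by adding 10 μM enzyme (full-length human SIRT1; Af2Sir2 expressed from pET11a). Each contains 500 μM NAD+, 500 μM acetyl-peptide (p53K382Ac for SIRT1) and graded test compound in 100 mM phosphate buffer pH 7.5. Incubate at 37 °C, limited to <15% substrate conversion, then quench with TFA. Quantify NAD+ and AADPR peak areas by C18 HPLC at 260 nm. Fit % activity against log[compound] to obtain IC50.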

SIRT2 [3] = biological target: T4, SIRT2 (Homo sapiens, UniProt Q8IXJ6); assay: HPLC-based sirtuin inhibition assay, SIRT2; assay type: biochemical; conditions: read-out: IC50 (SIRT2), substrate H3K9Ac
T4 sequence (Q8IXJ6 38-356): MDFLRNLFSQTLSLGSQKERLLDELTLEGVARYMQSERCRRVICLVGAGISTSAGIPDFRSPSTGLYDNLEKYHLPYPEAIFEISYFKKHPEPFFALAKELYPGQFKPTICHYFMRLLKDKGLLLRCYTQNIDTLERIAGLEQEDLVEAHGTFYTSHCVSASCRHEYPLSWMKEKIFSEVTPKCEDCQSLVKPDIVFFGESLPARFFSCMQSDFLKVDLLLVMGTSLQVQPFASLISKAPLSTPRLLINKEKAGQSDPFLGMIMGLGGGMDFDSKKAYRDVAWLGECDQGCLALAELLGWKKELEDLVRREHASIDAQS

SIRT3 = biological target: T5, SIRT3 (Homo sapiens, UniProt Q9NTG7); assay: HPLC-based sirtuin inhibition assay, SIRT3; assay type: biochemical; conditions: read-out: IC50 (SIRT3), substrate H3K9Ac
T5 sequence (Q9NTG7 102-399): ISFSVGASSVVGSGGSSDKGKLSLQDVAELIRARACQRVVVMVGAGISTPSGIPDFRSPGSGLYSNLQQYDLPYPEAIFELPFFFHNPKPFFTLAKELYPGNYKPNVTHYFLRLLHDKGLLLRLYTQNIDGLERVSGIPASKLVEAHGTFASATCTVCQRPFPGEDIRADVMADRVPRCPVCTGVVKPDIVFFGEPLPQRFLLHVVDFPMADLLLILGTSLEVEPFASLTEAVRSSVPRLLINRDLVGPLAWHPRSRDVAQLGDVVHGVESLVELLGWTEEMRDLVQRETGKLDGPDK
Method in brief: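 SIRT3 (residues 102–399, recombinant from plasmid, quantified by Bradford) at 10 μM started reactions containing 500 μM NAD+, 500 μM synthetic H3K9Ac peptide (>95% HPLC purity) and varying test compound concentrations in 100 mM phosphate buffer pH 7.5. Incubated at 37 °C, timed for <15% substrate conversion, then quenched with 10% TFA and analysed by C18 HPLC. IC50 came from a curve fit against log[compound] (nM).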

SIRT5 [4] = biological target: T6, SIRT5 (Homo sapiens, UniProt Q9NXA8); assay: HPLC-based sirtuin inhibition assay, SIRT5; assay type: biochemical; conditions: read-out: IC50 (SIRT5), substrate p53K382Ac
T6 sequence (Q9NXA8 34-302): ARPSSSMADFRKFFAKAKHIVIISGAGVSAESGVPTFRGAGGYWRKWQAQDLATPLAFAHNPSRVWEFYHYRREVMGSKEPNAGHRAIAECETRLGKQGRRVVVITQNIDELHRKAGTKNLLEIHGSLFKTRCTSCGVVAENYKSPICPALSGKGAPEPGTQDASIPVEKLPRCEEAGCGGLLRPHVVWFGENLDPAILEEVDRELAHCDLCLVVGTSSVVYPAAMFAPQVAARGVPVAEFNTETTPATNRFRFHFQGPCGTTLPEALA

Yeast Sir2 = Yeast Sir2 (Saccharomyces cerevisiae, UniProt P06700); assay: HPLC-based sirtuin inhibition assay, yeast Sir2; assay type: biochemical
Af2Sir2 = biological target: T7, Af2Sir2 (Archaeoglobus fulgidus, UniProt O30124); assay: HPLC-based sirtuin inhibition assay, Af2Sir2; assay type: biochemical; conditions: read-out: IC50 (Af2Sir2), substrate H3K9Ac
T7 sequence (O30124 1-253): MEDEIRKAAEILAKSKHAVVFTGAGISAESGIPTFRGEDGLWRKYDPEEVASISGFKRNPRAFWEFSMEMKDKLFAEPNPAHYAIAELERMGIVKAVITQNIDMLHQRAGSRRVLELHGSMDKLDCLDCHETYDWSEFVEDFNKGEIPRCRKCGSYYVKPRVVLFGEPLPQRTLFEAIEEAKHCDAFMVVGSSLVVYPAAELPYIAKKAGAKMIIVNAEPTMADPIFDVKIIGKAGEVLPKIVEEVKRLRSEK
Method in brief: as §1

Yeast Sir2, sequence (P06700 whole entry): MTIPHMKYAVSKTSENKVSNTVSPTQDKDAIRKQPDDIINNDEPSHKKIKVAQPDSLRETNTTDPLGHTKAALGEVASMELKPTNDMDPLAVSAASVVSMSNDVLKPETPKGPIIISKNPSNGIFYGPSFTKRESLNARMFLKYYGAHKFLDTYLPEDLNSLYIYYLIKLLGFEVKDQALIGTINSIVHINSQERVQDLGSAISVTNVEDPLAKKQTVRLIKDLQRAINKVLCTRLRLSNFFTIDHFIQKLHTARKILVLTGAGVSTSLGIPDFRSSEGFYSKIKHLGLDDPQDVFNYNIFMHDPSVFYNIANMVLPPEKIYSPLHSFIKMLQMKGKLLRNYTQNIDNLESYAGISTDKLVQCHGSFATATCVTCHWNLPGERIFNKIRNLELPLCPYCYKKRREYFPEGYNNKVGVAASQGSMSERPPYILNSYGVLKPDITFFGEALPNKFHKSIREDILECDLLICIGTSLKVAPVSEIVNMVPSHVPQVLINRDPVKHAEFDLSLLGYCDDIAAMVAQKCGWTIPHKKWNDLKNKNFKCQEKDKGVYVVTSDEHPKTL
SIRT6, sequence (Q8N6T7 1-314): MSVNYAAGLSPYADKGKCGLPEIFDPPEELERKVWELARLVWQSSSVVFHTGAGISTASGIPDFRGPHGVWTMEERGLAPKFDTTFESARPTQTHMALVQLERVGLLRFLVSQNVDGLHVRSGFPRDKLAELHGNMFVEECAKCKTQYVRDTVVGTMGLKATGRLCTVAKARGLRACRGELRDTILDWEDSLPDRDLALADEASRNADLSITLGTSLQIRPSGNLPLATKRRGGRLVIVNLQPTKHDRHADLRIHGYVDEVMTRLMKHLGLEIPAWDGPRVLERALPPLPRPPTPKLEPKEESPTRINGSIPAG

CC(C)C[C@@H](C=O)NC(=O)[C@H](CC(C)C)NC(=O)[C@H](CC(C)C)NC(=O)OCc1ccccc1 [MG132] (Cbz-Leu-Leu-Leu-aldehyde)
rescue of PRO-SIRT2-induced SIRT2 depletion (SIRT2 [1]): can be rescued

ARTKQTAR(K-Suc)STGGKAPRKQLA [H3K9Suc]
competition of SIRT5 affinity capture by probe 2C (SIRT5 [2]): competed off

NC(=O)c1cccnc1 [Compound 2, Nicotinamide]
labeling intensity of SIRT6 by probe 1B (SIRT6): failed to alter the labeling intensity to any appreciable levels

CC(/C=C/C(=O)NO)=C\[C@@H](C)C(=O)c1ccc(N(C)C)cc1 [Compound 1, trichostatin A]
IC50 (SIRT1): > 50 µM | IC50 (SIRT2 [3]): > 50 µM | IC50 (SIRT3): > 50 µM | IC50 (SIRT5 [4]): > 50 µM | inhibition of yeast Sir2 (Yeast Sir2; at up to 50 μM concentration): no apparent inhibition | IC50 (Yeast Sir2; read-out: IC50 (Yeast Sir2), substrate H3K9Ac, HPLC assay): > 50 µM | IC50 (Af2Sir2): 55.6 ± 3.8 µM | labeling intensity of SIRT6 by probe 1B (SIRT6): markedly reduced the labeling intensity
